Source: PubChem (several laboratories)
In the library only some 6% were active in any assay of this set; here they are far more common.
Lung fibro prol: antiproliferative effect on LL 47 fibroblasts – human, LL 47 cells, CellTiter-Glo luminescence, primary screen; viability, % at 10 µM; LL 47 human lung fibroblast viability, ATP luminescence; stronger effect = lower value; 85,000 tested, 1.1% active;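 active means viability at or below 50% in the single dose screen; inactive means viability above 50%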;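 further: compound exposure lasted 72 h before the ATP readout; 100% = median luminescence of untreated cell-only wells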
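Test system: LL 47 human lung fibroblasts / Quantity: 1,150 cells in each well / Medium: IMEM growth medium with 15% fetal bovine serum / Incubation: 72 h compound exposure at 37 °C after overnight plating / Detection: CellTiter-Glo luminescence measuring cellular ATP / Read-out: % viability versus median cells-only luminescence / Benchmarks: cell-only wells, no compound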
HUVEC prolif 384: inhibitors of HUVEC proliferation, primary screen, cell-based, 384-well | CellTiter-Glo luminescence, 72 h; stronger effect = lower value | viability, % at 10 µM (by protocol) | 86,000 tested, 1.1% active;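 active means viability at or below 30%; inactive means viability above 30%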;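 further: 100% = median luminescence of DMSO-only cell control wells on each plate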
Jurkat viability: cytotoxicity toward Jurkat T cells, primary screen, cytotoxicity control, cell-based, Jurkat E6.1, 60K MLSMR library. Jurkat E6.1 viability, ATP luminescence, 48 h. inhibition, % at 4 µM. 56,000 tested, 1.2% active. AID 463, 2006;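 active means inhibition above the mean inhibition of all tested compounds plus 3 SD, cut at about 28% in these data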
PTK2B oligo ant: antagonists of Pyk2 self-association, primary screen, Q293 cells, FERM NanoBiT luminescence, HTS; stronger effect = lower value; z-score (the deposit names both 25 µM and 10 µM); 99,000 tested, 0.83% active;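 active means Z-score of -3 or lower, scaled per plate to the spread of control and sample wells; inactive means z-score above -3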;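 further: negative z-score means lost luminescence so less FERM oligomerization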
Target sequence (Q14289 whole entry, looked up): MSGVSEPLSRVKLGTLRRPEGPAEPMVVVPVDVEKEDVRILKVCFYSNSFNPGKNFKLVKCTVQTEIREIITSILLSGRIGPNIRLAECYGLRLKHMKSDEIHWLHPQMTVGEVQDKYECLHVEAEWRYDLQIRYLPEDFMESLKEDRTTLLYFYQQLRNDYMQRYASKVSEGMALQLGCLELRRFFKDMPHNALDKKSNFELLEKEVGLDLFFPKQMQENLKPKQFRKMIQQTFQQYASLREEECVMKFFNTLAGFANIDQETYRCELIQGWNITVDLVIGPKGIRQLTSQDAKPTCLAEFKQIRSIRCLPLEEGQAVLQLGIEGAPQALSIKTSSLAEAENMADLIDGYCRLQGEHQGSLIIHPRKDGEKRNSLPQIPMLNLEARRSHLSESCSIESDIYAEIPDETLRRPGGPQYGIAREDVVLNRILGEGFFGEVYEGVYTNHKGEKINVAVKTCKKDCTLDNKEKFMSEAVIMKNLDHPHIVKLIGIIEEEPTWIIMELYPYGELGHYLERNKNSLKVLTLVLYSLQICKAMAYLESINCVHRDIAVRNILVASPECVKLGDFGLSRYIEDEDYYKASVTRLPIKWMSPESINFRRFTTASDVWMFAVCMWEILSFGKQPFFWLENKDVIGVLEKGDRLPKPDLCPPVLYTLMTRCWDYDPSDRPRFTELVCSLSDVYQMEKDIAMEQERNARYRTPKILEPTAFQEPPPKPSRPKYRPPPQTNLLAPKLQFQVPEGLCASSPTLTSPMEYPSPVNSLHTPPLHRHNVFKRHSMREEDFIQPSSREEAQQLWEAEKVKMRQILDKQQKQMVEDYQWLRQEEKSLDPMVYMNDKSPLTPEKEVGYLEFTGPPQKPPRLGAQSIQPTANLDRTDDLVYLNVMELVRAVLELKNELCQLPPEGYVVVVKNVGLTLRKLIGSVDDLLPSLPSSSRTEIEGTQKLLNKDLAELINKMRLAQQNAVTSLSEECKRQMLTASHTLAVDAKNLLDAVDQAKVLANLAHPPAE
F-actin modifier: modifiers of F-actin cytoskeleton organization, primary screen, imaging, HUVEC, phalloidin staining, high-content imaging | HUVEC TNFa F-actin phalloidin imaging | inhibition, % at 2 µM | 91,000 tested, 0.18% active | AID 836, 2007;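 active means inhibition above the batch mean plus 3 SD and confirmed as a hit by visual image inspection, cut at about 30% in these data, passing the limit was not always enough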
H69AR inhibit: proliferation blockers of H69AR lung cancer cells, primary screen, cell-based, human, 86K library; H69AR lung tumor viability, ATP luminescence, 72 h; stronger effect = lower value; viability, % at 10 µM; 85,000 tested, 6% active; AID 598, 2007;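 active means viability at or below 40%; inactive means viability above 40%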;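 further: multidrug resistant small cell line overexpressing MRP-1 efflux transporter; 100% = mean luminescence of untreated control wells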
The depositor's hits bear a star; x = no result shown.

SMILES	Lung fibro prol	HUVEC prolif 384	Jurkat viability	PTK2B oligo ant	F-actin modifier	H69AR inhibit
Cc1cccc(N2CCN(C(=O)c3cn(C)c(=O)c4c3c3ccccc3n4C)CC2)c1C	85.0	36.4	15.8	0.7	6.0	31.4*
Cc1cccnc1NC(=S)NC(=O)c1cccs1	x	x	x	0.74	11.6	x
CCn1c(=O)c2cc(S(=O)(=O)NC3CCCCC3)ccc2n(CC)c1=O	105.0	88.9	-0.6	-1.57	-8.5	93.4
CCOC(=O)c1sc(SCC(=O)Nc2ccc(N(C)C)cc2)nc1N	36.5*	81.0	-3.1	-0.62	14.4	57.9
CCCNC(=O)NC(=O)CSc1nc2cc(C(=O)OC)ccc2c(=O)n1-c1ccccc1	x	x	x	-3.15*	10.4	x
COc1cc(C2c3c(oc4ccc(C)cc4c3=O)C(=O)N2c2cc(C)ccn2)cc(OC)c1OC (centres undefined)	61.9	70.0	-5.8	x	x	32.1*
C[C@]12CC[C@@H]3c4ccc(O)cc4CC[C@H]3[C@@H]1CC[C@@H]2O	88.3	34.8	x	x	x	27.2*
COC(=O)c1cn(NC(=O)c2cc(OC)cc(OC)c2)c(=O)c2ccccc12	100.8	97.8	x	0.07	-7.7	61.3
Cc1cc(C(=O)OCC(=O)c2c(N)n(C)c(=O)n(C)c2=O)c(C)n1-c1ccccc1	93.1	78.3	1.6	0.4	-0.4	61.9
C=C(C)COc1ccc(-c2ncncc2Oc2ccc(OC)cc2)c(O)c1	98.4	89.0	4.5	-0.76	13.9	48.2
O=C(/C=C/c1cccs1)Nc1cccc(NC(=O)/C=C/c2cccs2)n1	x	x	x	-2.31	x	x
CCCNc1nc2c(c(=O)n(C)c(=O)n2C)n1Cc1cccc(C)c1	88.1	99.3	59.1*	0.28	13.3	85.2
Cc1ccc(S(=O)(=O)N2CCSC2c2ccco2)cc1 (centres undefined)	90.0	103.3	-1.6	-0.09	-16.1	84.3
CCOc1ccc(Br)cc1C1NC(=O)c2c(sc3c2CCN(C)C3)N1 (centres undefined)	87.6	78.0	3.5	x	x	38.5*
CCOC(=O)c1ccc2c(c1)C(=O)N(C1CCCCC1)C2=O	100.5	107.0	-5.6	-1.32	x	94.2
CCOC(=O)C1=C(c2ccccc2)N=c2s/c(=C\c3cc(OC)c(OC)c(OC)c3)c(=O)n2C1c1cccs1 (centres undefined)	x	x	x	-1.42	-0.1	x
CC(C)C1O/C(=N/C(=O)Nc2ccc(Cl)c(Cl)c2)NC1=O (centres undefined)	88.4	55.0	-3.7	-0.05	-6.5	11.5*
Cc1cccn2c(=O)c3cc(C(=O)NCCCN4CCCC4=O)n(C)c3nc12	106.8	85.7	-3.2	0.84	-28.0	81.6
CCN(CC)S(=O)(=O)c1ccc2oc(Nc3ccc4c(c3)OCCO4)nc2c1	95.1	53.8	x	-3.53*	2.6	64.9
c1cc2c3c(cccc3c1)NC1(CCCCC1)N2	83.0	70.2	x	-1.61	-10.3	97.0
S=c1[nH]ncn1/N=C/c1ccccn1	x	x	x	-0.18	-24.0	x
COc1cc(/C=N/NC(=O)C2c3ccccc3Oc3ccccc32)ccc1O	x	x	x	-0.38	-8.4	x
CC(=O)Oc1cccc(N2C(=O)c3ccc(C(=O)O)cc3C2=O)c1	93.0	97.2	1.2	0.12	-44.0	2.0*
Cc1ccc(Cl)cc1N1CCN(CC(=O)Nc2ccc(CN3CCCCC3)cc2)CC1	27.5*	8.2*	x	-0.94	5.9	2.9*
Cc1[nH]nc(-c2ccc(O)cc2O)c1-c1ccc(Cl)cc1	84.6	52.7	16.7	-1.14	-38.5	91.5
SMILES	Lung fibro prol	HUVEC prolif 384	Jurkat viability	PTK2B oligo ant	F-actin modifier	H69AR inhibit
CCOC(=O)C1CCN(C(=O)c2oc3ccc(S(=O)(=O)N4CC(C)CC(C)C4)cc3c2C)CC1 (centres undefined)	98.3	91.8	x	-0.54	-11.1	71.1
Cc1onc(-c2ccccc2)c1C(=O)Nc1nnc(-c2ccncc2)s1	103.2	87.8	-0.1	-3.17*	6.0	80.0
CCN1C(=O)c2cccc3c(S(=O)(=O)NCc4ccccn4)ccc1c23	94.9	79.0	x	0.04	30.8*	94.3
C=CCNc1nc(NC(C)(C)CO)nc(OC)n1	105.3	101.8	x	0.03	-2.1	92.5
CCOc1ccc(-n2ccnc2SCC(=O)Nc2nnc(C)s2)cc1	97.1	102.0	4.8	-0.22	x	93.5
Cc1ccc2[nH]c(=O)c(CN(Cc3ccc4c(c3)OCO4)Cc3nnnn3C3CCCC3)cc2c1	87.1	65.0	9.9	0.42	x	11.4*
COc1cc(C)c(Br)cc1S(=O)(=O)N1CCCC1	104.9	83.7	2.8	-1	1.4	83.0
Cc1cc(N2CCC3(CC2)OCCO3)n2nc(C)c(-c3ccc(Cl)cc3)c2n1	83.7	91.2	x	x	-1.0	37.3*
CC(C(=O)Nc1sc2c(c1C(=O)NCc1ccco1)CCCC2)N1C(=O)c2ccccc2C1=O (centres undefined)	99.7	85.1	x	1.65	6.3	23.5*
COc1cc(C(=O)Oc2cccc(C=O)c2)cc(OC)c1OC	86.3	72.8	x	-0.1	-1.1	25.4*
CCOC(=O)C1CCCN(c2nc3ccccc3nc2C(C#N)C(=O)OCCOC)C1 (centres undefined)	53.6	25.4*	x	-0.98	x	75.2
Cc1ccccc1Nc1nnc(SCC(=O)NC(=O)NCc2ccco2)s1	93.2	84.9	x	-0.55	x	31.7*
Cc1ccccc1N(C(=O)Cn1nnc2ccccc21)C(C(=O)NCc1ccco1)c1ccncc1 (centres undefined)	100.3	89.4	-4.5	0.42	x	86.5
CN(C)CCCN1C(=O)C(=O)/C(=C(/O)c2ccc3c(c2)OCO3)C1c1cccnc1 (centres undefined)	96.1	106.4	x	x	9.8	96.1
O=C(Nc1sc2c(c1C(=O)NC1CC1)CCCCCC2)c1ccco1	98.8	92.5	-2.6	-1.23	17.8	30.1*
CCc1nn(-c2cc(Cl)ccc2OC)c2c1C(=O)CCC2	85.6	76.5	21.8	2	8.0	22.2*
CCC(Sc1nc2sc(C(=O)OC)c(C)c2c(=O)n1N)C(=O)N(CC)CC (centres undefined)	96.4	87.0	x	-0.29	2.2	18.8*
COc1ccc(-c2nc3ccccc3s2)cc1O	94.3	82.2	-4.4	-0.61	-5.6	45.1
Cn1c(=O)[nH]c(=O)c2c1nc(N1CCC(Cc3ccccc3)CC1)n2Cc1ccccc1	100.8	59.0	-4.3	x	-18.9	19.6*
Cc1cc(C)c(NC(=O)COc2ccccc2C(=O)Nc2ccc3c(c2)oc2ccccc23)c(C)c1	47.0*	81.7	x	0.2	-9.4	26.0*
O=C(NCC(=O)N(c1cccnc1)C(C(=O)NC1CCCCC1)c1cccnc1)c1ccco1 (centres undefined)	108.6	90.7	-10.9	0.19	4.9	102.2
CCOC(=O)NC1(NC2CCCCC2)Oc2ccccc2O1	x	89.0	3.6	-0.04	-16.4	21.0*
C=CCNC(=O)c1c(Cl)cccc1Cl	x	x	-6.4	0.63	46.7*	x
CCCN1C(=O)/C(=C/C=C2\N(CC)c3ccccc3C2(C)C)SC1=S	x	x	x	-3.03*	-9.9	x
